Consider eleven compounds from ChEMBL document CHEMBL4014337, “Antimalarial Inhibitors Targeting Serine Hydroxymethyltransferase (SHMT) with in Vivo Efficacy and Analysis of their Binding Mode Based on X-ray Cocrystal Structures” (J Med Chem, 2017).

Some results are limits rather than exact numbers.

A short description of data set [1]: Partition coefficient, logD of compound at pH 7.4 by HPLC analysis. Type of data set: physicochemical. As to conditions: octanol/water. An outline of the steps:
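logD at pH 7.4 measured by HPLC.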

The nature of data set [2]: Kinetic solubility of the compound in pH 6.5 phosphate buffer after 30 mins by nephelometry. As to conditions: pH 6.5, 0.5 h. Type of data set: physicochemical.
Data set [3] is described as follows: Kinetic solubility of the compound in pH 2 HCl after 30 mins by nephelometry. Type of data set: physicochemical. As to conditions: buffer, pH 2, 0.5 h.
Data set [4] in a line: Cytotoxicity against human HepG2 cells after 72 hrs by CyQuant-Direct reagent based fluorescence assay. Type of data set: cell-based.
Data set [5] concerns Salmonella typhimurium. In words: Mutagenicity in Salmonella typhimurium TA98 assessed as increase in number of revertant colonies at 1250 to 5000 ug/ml in absence of ariclor-induced rat liver S9 fraction by Ames test relative to control. Type of data set: toxicity. As to conditions: salmonella enterica subsp. enterica serovar typhimurium. In outline: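 Ames plate incorporation test run in two independent experiments across five Salmonella strains, with and without metabolic activation. Revertant colonies were counted per plate and compared with concurrent vehicle controls. A reproducible increase of ≥2-fold in revertant colony number over vehicle control was scored as evidence of mutagenicity.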
In general terms: The Ames test uses bacterial strains that need an amino acid and regain growth without it when mutated back.

A word on the logD: it is the decadic logarithm of the distribution of all forms, ionised or not, between an organic phase and buffer at a given pH. For the compound `Cc1[nH]nc2c1C(c1cc(-c3cccc(C(=O)O)c3)cc(C(F)(F)F)c1)(C(C)C)C(C#N)=C(N)O2` (racemic), in data set [1], the logD is 1.8.

With `Cc1[nH]nc2c1C(c1cc(N3CC4CCCC4C3)cc(C(F)(F)F)c1)(C(C)C)C(C#N)=C(N)O2` (racemic), the Kinetic_solubility entry in data set [2] and in data set [3] was “Soluble” in each case.

`Cc1[nH]nc2c1C(c1cc(F)cc(-c3ccncc3)c1)(C(C)C)C(C#N)=C(N)O2` (racemic): the Kinetic_solubility entry in data set [2] and in data set [3] was “Soluble” in each case.

`Cc1[nH]nc2c1C(c1cc(F)cc(N3CCC(C(=O)O)CC3)c1)(C(C)C)C(C#N)=C(N)O2` (racemic) registered a logD in data set [1] of 1.2.

Broadly, the IC20 is the point of the concentration-response curve where the effect stands at 20%. A low value points to an effect from little substance. `Cc1[nH]nc2c1C(c1cc(-c3cccnc3)cc(C(F)(F)F)c1)(C(C)C)C(C#N)=C(N)O2` (racemic) came in with an IC20 at 72 h in data set [4] of 18.9 µM.

Take `Cc1[nH]nc2c1C(c1cc(F)cc(N3CCOCC3)c1)(C(C)C)C(C#N)=C(N)O2` (racemic): the Kinetic_solubility entry in data set [2] and in data set [3] was “Soluble” in each case.

`Cc1[nH]nc2c1C(c1cc(N3CCC(C(=O)O)CC3)cc(C(F)(F)F)c1)(C(C)C)C(C#N)=C(N)O2` (racemic) gave a logD in data set [1] of 1.6. Further, the Kinetic_solubility entry in data set [2] and in data set [3] was “Soluble” throughout.

In data set [1], `Cc1[nH]nc2c1C(c1cc(C#N)cc(-c3cccc(C(=O)O)c3)c1)(C(C)C)C(C#N)=C(N)O2` (racemic) yielded a log distribution coefficient (logD) of 1.4.

`Cc1[nH]nc2c1C(c1cc(F)cc(-c3cccc(C(=O)O)c3)c1)(C(C)C)C(C#N)=C(N)O2` (racemic) displayed a logD in data set [1] of 1.5. Also, the “fold change (FC)” value in data set [5] was “>= 2”. Also, the Kinetic_solubility result in data set [2] and in data set [3] was “Soluble” throughout.

As to `Cc1[nH]nc2c1C(c1cc(N3CCS(=O)(=O)CC3)cc(C(F)(F)F)c1)(C(C)C)C(C#N)=C(N)O2` (racemic), the Kinetic_solubility entry in data set [2] and in data set [3] was “Soluble” throughout.

In turn, `COc1ccc(-c2cc(C(F)(F)F)cc(C3(C(C)C)C(C#N)=C(N)Oc4n[nH]c(C)c43)c2)cc1C(=O)O` (racemic) showed a log distribution coefficient (logD) in data set [1] of 1.7. In addition, the Kinetic_solubility entry in data set [2] and in data set [3] was “Soluble” each time.
